Test results reported in ChEMBL document CHEMBL4043298, “Discovery of a Potent (4 R,5 S)-4-Fluoro-5-methylproline Sulfonamide Transient Receptor Potential Ankyrin 1 Antagonist and Its Methylene Phosphate Prodrug Guided by Molecular Modeling” (J Med Chem, 2018).
Values after ≈ are worked out from the molar mass of the structure shown.

What was measured:
[1] = biological target: Transient receptor potential cation channel subfamily A member 1 (Homo sapiens, UniProt O75762); assay: Inhibition of human TRPA1 expressed in HEK293 cells assessed as inhibition of cinnamaldehyde-induced Ca2+ influx preincubated for 20 mins followed by cinnamaldehyde induction by FLIPR assay; format: cell-based
Sequence of Transient receptor potential cation channel subfamily A member 1 (Homo sapiens, UniProt O75762) (O75762 whole entry): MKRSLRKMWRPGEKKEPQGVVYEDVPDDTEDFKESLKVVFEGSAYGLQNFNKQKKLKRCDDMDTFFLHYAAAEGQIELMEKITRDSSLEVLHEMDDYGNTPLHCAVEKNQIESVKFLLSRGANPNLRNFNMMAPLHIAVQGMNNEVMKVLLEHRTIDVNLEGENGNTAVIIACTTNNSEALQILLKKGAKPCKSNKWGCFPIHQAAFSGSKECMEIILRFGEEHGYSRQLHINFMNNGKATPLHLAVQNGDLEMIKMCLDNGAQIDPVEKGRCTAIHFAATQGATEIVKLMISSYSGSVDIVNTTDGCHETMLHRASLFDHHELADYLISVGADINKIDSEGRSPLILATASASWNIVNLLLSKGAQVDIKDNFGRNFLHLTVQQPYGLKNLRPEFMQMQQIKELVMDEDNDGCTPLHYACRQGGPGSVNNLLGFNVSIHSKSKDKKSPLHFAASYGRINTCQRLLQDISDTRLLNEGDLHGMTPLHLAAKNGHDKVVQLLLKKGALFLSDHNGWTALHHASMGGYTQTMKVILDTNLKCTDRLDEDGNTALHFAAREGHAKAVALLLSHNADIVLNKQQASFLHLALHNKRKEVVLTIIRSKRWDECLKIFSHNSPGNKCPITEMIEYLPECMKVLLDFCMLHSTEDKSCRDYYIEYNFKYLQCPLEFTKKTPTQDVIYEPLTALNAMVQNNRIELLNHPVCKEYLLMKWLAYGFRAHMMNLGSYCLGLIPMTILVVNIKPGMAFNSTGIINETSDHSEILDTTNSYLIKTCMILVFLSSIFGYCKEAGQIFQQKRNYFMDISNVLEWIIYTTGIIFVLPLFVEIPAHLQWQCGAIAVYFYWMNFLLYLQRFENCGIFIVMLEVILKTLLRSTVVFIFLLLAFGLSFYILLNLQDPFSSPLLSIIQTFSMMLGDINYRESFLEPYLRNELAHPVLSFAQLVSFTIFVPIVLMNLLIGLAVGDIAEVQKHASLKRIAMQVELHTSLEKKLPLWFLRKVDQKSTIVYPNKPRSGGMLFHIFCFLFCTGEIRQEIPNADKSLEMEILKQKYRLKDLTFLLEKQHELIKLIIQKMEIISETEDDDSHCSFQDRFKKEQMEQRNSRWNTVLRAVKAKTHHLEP

[2] = Clearance in human liver microsomes; format: ADME, microsome
How it was run: (§1)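 Hepatic clearance predicted from human or rat liver microsome incubations.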

[3] = Clearance in rat liver microsomes; format: ADME, microsome; how it was run: as §1
[4] = Lipophilicity, log D of the compound at pH 7.4; settings: buffer
[5] = Kinetic solubility of the compound; format: physicochemical; settings: read-out: Kinetic_solubility
[6] = biological target: Transient receptor potential cation channel subfamily A member 1 (Rattus norvegicus, UniProt Q6RI86); assay: Inhibition of rat TRPA1 expressed in HEK293 cells assessed as inhibition of cinnamaldehyde-induced Ca2+ influx preincubated for 20 mins followed by cinnamaldehyde induction by FLIPR assay; format: cell-based
Sequence of Transient receptor potential cation channel subfamily A member 1 (Rattus norvegicus, UniProt Q6RI86) (Q6RI86 whole entry): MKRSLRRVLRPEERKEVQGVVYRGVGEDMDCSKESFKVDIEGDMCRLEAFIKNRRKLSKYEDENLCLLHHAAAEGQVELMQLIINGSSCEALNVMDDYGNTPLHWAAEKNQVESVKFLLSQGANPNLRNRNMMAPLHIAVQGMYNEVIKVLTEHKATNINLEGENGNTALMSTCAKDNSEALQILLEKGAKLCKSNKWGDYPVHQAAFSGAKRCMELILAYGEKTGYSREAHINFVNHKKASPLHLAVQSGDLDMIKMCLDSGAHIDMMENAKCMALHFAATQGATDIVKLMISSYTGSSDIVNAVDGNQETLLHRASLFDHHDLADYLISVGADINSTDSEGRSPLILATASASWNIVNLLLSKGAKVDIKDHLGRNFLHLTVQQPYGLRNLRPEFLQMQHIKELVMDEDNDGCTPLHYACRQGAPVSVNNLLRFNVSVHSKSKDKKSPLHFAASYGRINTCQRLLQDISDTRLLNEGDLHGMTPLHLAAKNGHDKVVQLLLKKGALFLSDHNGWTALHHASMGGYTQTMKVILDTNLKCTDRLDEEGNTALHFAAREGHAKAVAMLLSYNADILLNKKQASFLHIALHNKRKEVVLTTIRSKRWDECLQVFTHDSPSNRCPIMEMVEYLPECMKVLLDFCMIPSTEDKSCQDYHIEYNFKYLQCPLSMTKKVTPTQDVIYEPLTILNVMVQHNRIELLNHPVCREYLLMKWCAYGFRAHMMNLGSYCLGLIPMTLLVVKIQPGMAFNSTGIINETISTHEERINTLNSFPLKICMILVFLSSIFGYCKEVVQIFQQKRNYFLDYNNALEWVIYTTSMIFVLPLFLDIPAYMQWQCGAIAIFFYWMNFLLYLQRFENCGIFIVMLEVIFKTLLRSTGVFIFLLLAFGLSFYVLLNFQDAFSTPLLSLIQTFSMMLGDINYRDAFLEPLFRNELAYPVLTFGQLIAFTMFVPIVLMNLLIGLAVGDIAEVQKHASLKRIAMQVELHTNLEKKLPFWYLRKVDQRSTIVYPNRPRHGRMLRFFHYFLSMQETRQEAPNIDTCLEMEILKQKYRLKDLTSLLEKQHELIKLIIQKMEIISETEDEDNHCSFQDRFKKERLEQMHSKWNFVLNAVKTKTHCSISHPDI

[7] = biological target: Transient receptor potential cation channel subfamily M member 8 (Homo sapiens, UniProt Q7Z2W7); assay: Inhibition of human TRPM8
Sequence of Transient receptor potential cation channel subfamily M member 8 (Q7Z2W7 whole entry): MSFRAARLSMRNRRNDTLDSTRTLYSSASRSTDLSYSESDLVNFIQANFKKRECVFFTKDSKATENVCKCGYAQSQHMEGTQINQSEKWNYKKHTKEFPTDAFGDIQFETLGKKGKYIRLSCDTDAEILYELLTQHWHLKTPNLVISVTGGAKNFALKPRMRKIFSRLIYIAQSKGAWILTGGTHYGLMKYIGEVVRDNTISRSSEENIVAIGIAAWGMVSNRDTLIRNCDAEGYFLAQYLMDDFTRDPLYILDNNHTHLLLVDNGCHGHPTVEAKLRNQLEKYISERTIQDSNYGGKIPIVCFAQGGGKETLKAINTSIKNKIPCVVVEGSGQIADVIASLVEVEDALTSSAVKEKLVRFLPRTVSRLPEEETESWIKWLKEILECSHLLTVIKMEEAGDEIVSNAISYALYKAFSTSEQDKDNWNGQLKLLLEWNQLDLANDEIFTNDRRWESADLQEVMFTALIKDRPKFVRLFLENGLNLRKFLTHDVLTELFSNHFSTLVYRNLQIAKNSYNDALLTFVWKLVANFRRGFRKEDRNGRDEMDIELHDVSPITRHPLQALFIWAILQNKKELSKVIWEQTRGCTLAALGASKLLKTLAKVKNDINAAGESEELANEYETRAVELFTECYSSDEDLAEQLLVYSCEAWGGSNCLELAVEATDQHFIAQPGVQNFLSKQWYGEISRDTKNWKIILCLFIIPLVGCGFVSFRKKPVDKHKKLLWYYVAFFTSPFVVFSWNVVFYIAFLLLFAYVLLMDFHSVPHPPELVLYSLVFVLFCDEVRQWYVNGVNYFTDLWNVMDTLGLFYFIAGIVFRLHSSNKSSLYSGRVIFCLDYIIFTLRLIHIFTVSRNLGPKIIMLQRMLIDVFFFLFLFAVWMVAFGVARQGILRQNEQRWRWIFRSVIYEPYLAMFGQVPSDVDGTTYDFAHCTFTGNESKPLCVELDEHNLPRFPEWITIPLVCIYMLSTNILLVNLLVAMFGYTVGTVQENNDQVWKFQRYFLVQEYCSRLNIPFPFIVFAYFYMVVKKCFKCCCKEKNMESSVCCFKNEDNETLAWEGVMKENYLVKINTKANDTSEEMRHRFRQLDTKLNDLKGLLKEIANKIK

[8] = biological target: Transient receptor potential cation channel subfamily V member 1 (Homo sapiens, UniProt Q8NER1); assay: Inhibition of human TRPV1
[9] = biological target: hERG (KCNH2) (Homo sapiens, UniProt Q12809); assay: Inhibition of human ERG at 10 uM by patch clamp assay relative to control
Sequence of hERG (KCNH2) (Q12809 whole entry): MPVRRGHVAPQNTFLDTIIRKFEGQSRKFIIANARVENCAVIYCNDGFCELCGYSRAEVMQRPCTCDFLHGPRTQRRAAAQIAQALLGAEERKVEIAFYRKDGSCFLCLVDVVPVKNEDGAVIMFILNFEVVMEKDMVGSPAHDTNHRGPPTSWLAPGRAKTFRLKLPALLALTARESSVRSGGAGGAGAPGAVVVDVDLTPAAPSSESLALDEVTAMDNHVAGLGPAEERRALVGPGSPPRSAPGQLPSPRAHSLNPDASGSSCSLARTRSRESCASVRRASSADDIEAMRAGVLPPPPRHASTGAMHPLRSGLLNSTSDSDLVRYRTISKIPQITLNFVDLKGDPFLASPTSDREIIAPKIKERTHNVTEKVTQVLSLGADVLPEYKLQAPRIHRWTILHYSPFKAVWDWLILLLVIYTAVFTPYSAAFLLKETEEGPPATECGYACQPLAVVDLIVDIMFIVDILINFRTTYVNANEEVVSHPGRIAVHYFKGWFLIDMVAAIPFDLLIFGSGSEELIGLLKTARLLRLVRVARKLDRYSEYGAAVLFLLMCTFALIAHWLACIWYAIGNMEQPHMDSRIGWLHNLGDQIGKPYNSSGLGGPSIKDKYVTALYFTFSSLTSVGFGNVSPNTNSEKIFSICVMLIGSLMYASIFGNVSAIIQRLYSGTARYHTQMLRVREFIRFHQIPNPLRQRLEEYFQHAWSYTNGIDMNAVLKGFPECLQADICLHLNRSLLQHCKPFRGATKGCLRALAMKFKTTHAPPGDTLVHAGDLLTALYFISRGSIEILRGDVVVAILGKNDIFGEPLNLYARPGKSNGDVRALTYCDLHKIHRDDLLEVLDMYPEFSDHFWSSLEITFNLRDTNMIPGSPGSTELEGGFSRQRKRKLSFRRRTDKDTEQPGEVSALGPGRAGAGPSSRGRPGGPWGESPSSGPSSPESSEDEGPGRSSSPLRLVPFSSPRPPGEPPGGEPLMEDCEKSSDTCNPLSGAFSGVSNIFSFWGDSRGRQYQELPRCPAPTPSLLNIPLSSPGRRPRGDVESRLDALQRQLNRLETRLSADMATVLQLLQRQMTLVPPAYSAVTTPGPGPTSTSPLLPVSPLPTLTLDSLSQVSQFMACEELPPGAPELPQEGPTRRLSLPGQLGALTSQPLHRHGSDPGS
How it was run: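 hERG potassium channel inhibition measured by automated patch clamp at a single concentration of 10 μM.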

[10] = Permeability across apical to basolateral side in MDCK cells; format: ADME, cell-based, Canis lupus familiaris; settings: dog, read-out: permeability
[11] = Protein binding in human plasma; format: ADME, cell-free; settings: read-out: PPB (converted)
[12] = Protein binding in rat plasma; format: ADME, cell-free; settings: read-out: PPB (converted)
[13] = test system: Rattus norvegicus; assay: Half life in rat at 1 mg/kg, iv; format: ADME, organism-based; settings: in vivo
[14] = test system: Rattus norvegicus; assay: Volume of distribution at steady state in rat at 1 mg/kg, iv; format: ADME, organism-based; settings: in vivo
[15] = AUC (0 to 24 hrs) in rat at 1 mg/kg, po; format: ADME, organism-based; set-up: dose 1 mg/kg, time < 24 hr, route oral; settings: in vivo
How it was run: (§2)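 Rat oral dose of 1 mg/kg in MCT vehicle (0.5% methylcellulose with 0.2% Tween 80 in water). Parent plasma exposure measured over 0–24 h. The target multiple is unbound Cmax divided by the rat TRPA1 IC50.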

[16] = AUC (0 to 24 hrs) in rat at 30 mg/kg, po; format: ADME, organism-based; set-up: dose 30 mg/kg, time < 24 hr, route oral; settings: in vivo
How it was run: (§3)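 Rat oral dose of 30 or 100 mg/kg given as an amorphous suspension. Solid was dissolved in DMSO and precipitated into aqueous MCT, giving a final 15% DMSO/85% MCT. Plasma exposure measured over 0–24 h. The target multiple is unbound Cmax divided by the rat TRPA1 IC50.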

[17] = AUC (0 to 24 hrs) in rat at 100 mg/kg, po; format: ADME, organism-based; set-up: dose 100 mg/kg, time < 24 hr, route oral; settings: in vivo; how it was run: as §3
[18] = Cmax in rat at 1 mg/kg, po; format: ADME, organism-based; set-up: dose 1 mg/kg, route oral; settings: in vivo; how it was run: as §2
[19] = Cmax in rat at 30 mg/kg, po; format: ADME, organism-based; set-up: dose 30 mg/kg, route oral; settings: in vivo; how it was run: as §3
[20] = Cmax in rat at 100 mg/kg, po; format: ADME, organism-based; set-up: dose 100 mg/kg, route oral; settings: in vivo; how it was run: as §3
[21] = Oral bioavailability in rat at 1 mg/kg; format: ADME, organism-based; settings: in vivo
[22] = Ratio of unbound Cmax in rat at 1 mg/kg, po to IC50 for rat TRPA1; how it was run: as §2
[23] = Ratio of unbound Cmax in rat at 30 mg/kg, po to IC50 for rat TRPA1; how it was run: as §3
[24] = Ratio of unbound Cmax in rat at 100 mg/kg, po to IC50 for rat TRPA1; how it was run: as §3

Row | SMILES | IC50 [1] [nM] | CLhep predicted [2] [mL/min/kg] | CLhep predicted [3] [mL/min/kg] | logD [4] | solubility kinetic [5] [µM] | also measured
1 | C[C@H]1[C@H](F)C[C@@H](C(=O)NCc2c(F)cnc(-c3cnc(C(F)(F)F)nc3)c2F)N1S(=O)(=O)c1ccc(F)cc1 | 328 | 14 | 36 | 2.5 | 8 (≈ 4.62 µg/mL) | 
2 | C[C@H]1[C@H](F)C[C@@H](C(=O)NCc2cc(-c3cnc(C(F)(F)F)nc3)nc(C3CC3)n2)N1S(=O)(=O)c1ccc(F)cc1 | 5 | 10 | 22 | 3.8 | < 1 | 
3 | O=C(NCc1cc(-c2ccc(C(F)(F)F)nc2)ncn1)[C@@H]1C[C@@H](F)CN1S(=O)(=O)c1ccc(F)cc1 | 1200 | 5 | 10 | 2.4 |  | 
4 | O=C(NCc1cc(-c2ccc(C(F)(F)F)nc2)ncn1)[C@@H]1C[C@H](F)CN1S(=O)(=O)c1ccc(F)cc1 | 4400 | 7 | 40 | 1.8 |  | 
5 | O=C(NCc1cc(-c2ccc(C(F)(F)F)nc2)ncn1)[C@@H]1CCCCN1S(=O)(=O)c1ccc(F)cc1 | 2300 | 18 | 46 | 3.4 |  | 
6 | C[C@@H]1CC[C@@H](C(=O)NCc2cc(-c3ccc(C(F)(F)F)nc3)ncn2)N1S(=O)(=O)c1ccc(F)cc1 | 239 | 19 | 30 | 4.3 |  | 
7 | O=C(NCc1cc(-c2ccc(C(F)(F)F)nc2)ncn1)[C@@H]1CCCN1S(=O)(=O)c1ccc(F)cc1 | 154 | 16 | 43 | 2.7 |  | 
8 | C[C@H]1[C@H](F)C[C@@H](C(=O)NCc2cc(-c3cnc(C(F)(F)F)cn3)ncn2)N1S(=O)(=O)c1ccc(F)cc1 |  | 14 | 18 | 2.3 | 18 (≈ 9.76 µg/mL) | 
9 | O=C(NCc1cc(-c2ccc(C(F)(F)F)nc2)ncn1)[C@@H]1CCN1S(=O)(=O)c1ccc(F)cc1 | 1500 | 10 | 27 | 2.4 |  | 
10 | C[C@H]1CC[C@@H](C(=O)NCc2cc(-c3ccc(C(F)(F)F)nc3)ncn2)N1S(=O)(=O)c1ccc(F)cc1 | 13 | 19 | 47 | 2.9 |  | 

Further lines, with some results ahead:

Row | IC50 [1] [nM] | CLhep predicted [2] [mL/min/kg] | CLhep predicted [3] [mL/min/kg] | logD [4] | solubility kinetic [5] [µM] | SMILES | also measured
11 |  | 12 | 25 | 3 | < 1 | C[C@H]1[C@H](F)C[C@@H](C(=O)NCc2ccnc(-c3cnc(C(F)(F)F)nc3)c2)N1S(=O)(=O)c1ccc(F)cc1 | 
12 | 8 | 10 | 17 | 2.6 | < 1 | C[C@H]1[C@H](F)C[C@@H](C(=O)NCc2cc(-c3cnc(C(F)(F)F)nc3)ncc2F)N1S(=O)(=O)c1ccc(F)cc1 | IC50 [6]: 36 nM; IC50 [7]: > 20000 nM; IC50 [8]: > 20000 nM; inhibition at 10 µM [9]: 14.3%; Papp A→B [10]: 11.2 ×10⁻⁶ cm/s; fraction unbound [11]: 0.02; fraction unbound [12]: 0.028; t1/2 [13]: 7.5 h; Vdss [14]: 7.5 L/kg; AUC(0-t) at 24 h [15]: 0.56 µM·h; AUC(0-t) at 24 h [16]: 32.8 µM·h; AUC(0-t) at 24 h [17]: 39.6 µM·h; Cmax [18]: 30 nM; Cmax [19]: 2330 nM; Cmax [20]: 2510 nM; bioavailability [21]: 12%; Ratio [22]: 0.02; Ratio [23]: 1.81; Ratio [24]: 1.95
13 | 10 | 9 | 16 |  | 14 (≈ 7.93 µg/mL) | C[C@H]1[C@H](F)C[C@@H](C(=O)NCc2cc(-c3cnc(C(F)(F)F)nc3)ncc2C#N)N1S(=O)(=O)c1ccc(F)cc1 | 
14 | 33 | 13 | 18 | 2.6 | 84 (≈ 47 µg/mL) | C[C@H]1[C@H](F)C[C@@H](C(=O)NCc2cc(-c3cnc(C(F)(F)F)nc3)c(F)cn2)N1S(=O)(=O)c1ccc(F)cc1 | 
15 | 179 | 10 | 19 | 2.7 | 2 (≈ 1.08 µg/mL) | C[C@H]1[C@H](F)C[C@@H](C(=O)NCc2cc(-c3ccc(C(F)(F)F)nc3)ncn2)N1S(=O)(=O)c1ccc(F)cc1 | 
16 | 13 | 15 | 21 | 2.5 | 8 (≈ 4.61 µg/mL) | C[C@H]1[C@H](F)C[C@@H](C(=O)NCc2cc(-c3cnc(C(F)(F)F)nc3)c(Cl)cn2)N1S(=O)(=O)c1ccc(F)cc1 | 
17 | 64 | 11 | 18 | 2.5 | 53 (≈ 28.8 µg/mL) | C[C@H]1[C@H](F)C[C@@H](C(=O)NCc2cc(-c3cnc(C(F)(F)F)nc3)ncn2)N1S(=O)(=O)c1ccc(F)cc1 | 
18 | 5 | 11 | 20 |  | < 1 | C[C@H]1[C@H](F)C[C@@H](C(=O)NCc2cc(-c3cnc(C(F)(F)F)nc3)ncc2Cl)N1S(=O)(=O)c1ccc(F)cc1 | 
19 |  | 16 | 18 | 3.3 | 132 (≈ 71.5 µg/mL) | C[C@H]1[C@H](F)C[C@@H](C(=O)NCc2cc(-c3cnc(C(F)(F)F)nc3)ccn2)N1S(=O)(=O)c1ccc(F)cc1 | 
20 | 96 | 17 | 25 | 2.3 | 123 (≈ 69.7 µg/mL) | C[C@H]1[C@H](F)C[C@@H](C(=O)NCc2cc(-c3cnc(C(F)(F)F)nc3)c(C#N)cn2)N1S(=O)(=O)c1ccc(F)cc1 | 
